In ChEMBL document CHEMBL1146340, “Synthesis of the 5-phosphono-pent-2-en-1-yl nucleosides: a new class of antiviral acyclic nucleoside phosphonates” (Bioorg Med Chem, 2007):

How the values were obtained:
[1] = Cytotoxicity against human MRC5 cells by neutral red uptake assay; type: cell-based
How it was run: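 MRC-5 human lung fibroblasts seeded at 2.5 x 10^4 cells/well and incubated 24 h. Medium then replaced with MEM plus 2% FBS. Drug diluted serially 5-fold from 100 μM to 0.03 μM and exposed for 7 days. Cells stained with neutral red for 1 h, dye solubilized in 1% acetic acid/50% ethanol, OD read at 540 nm. CC50 (50% viability reduction) calculated; mean ± SD of 3 experiments.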

[2] = Specificity index, Ratio of CC50 for MCR5 cells to EC50 for HSV1; type: functional
How it was run: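 Ratio of CC50 to EC50, both measured in MRC-5 human lung fibroblasts. […] CC50: neutral red uptake after 7 days, 5-fold dilutions from 100 μM to 0.03 μM, OD 540 nm; mean of 3 experiments.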

SMILES | CC50 [1] | Selectivity index [2]
CCCCCCCCCCCCCCCCOCCCOP(=O)(O)CC/C=C\Cn1cnc2c(=O)nc(N)[nH]c21 | 12.2 µM | 2.1
Nc1ncnc2c1ncn2C/C=C\CCP(=O)(O)O | > 100 µM | 
Cc1cn(C/C=C\CCP(=O)(O)O)c(=O)[nH]c1=O | > 100 µM | 
CCCCCCCCCCCCCCCCOCCCOP(=O)(O)CC/C=C\Cn1cnc2c(N)ncnc21 | 17.3 µM | 0.96
Nc1ccn(C/C=C\CCP(=O)(O)O)c(=O)n1 | > 100 µM | 
CCCCCCCCCCCCCCCCOCCCOP(=O)(O)CC/C=C\Cn1ccc(=O)[nH]c1=O | 51 µM | 
Nc1nc(=O)c2ncn(C/C=C\CCP(=O)(O)O)c2[nH]1 | > 100 µM | 
CCCCCCCCCCCCCCCCOCCCOP(=O)(O)CC/C=C\Cn1ccc(N)nc1=O | 11.2 µM | 2.38
CCCCCCCCCCCCCCCCOCCCOP(=O)(O)CC/C=C\Cn1cc(C)c(=O)[nH]c1=O | 7.4 µM | 8.22
O=c1nc(O)ccn1C/C=C\CCP(=O)(O)O | > 100 µM | 
